From publication PMC4959095 (The Journal of Pharmacology and Experimental Therapeutics, 2016)

How the values were obtained:
hOTR (oxytocin receptor) = target: T1, hOTR (oxytocin receptor) (Homo sapiens, UniProt P30559); type: cell-based; conditions: calcium flux, normalized to control responses
T1 sequence (P30559 1-389): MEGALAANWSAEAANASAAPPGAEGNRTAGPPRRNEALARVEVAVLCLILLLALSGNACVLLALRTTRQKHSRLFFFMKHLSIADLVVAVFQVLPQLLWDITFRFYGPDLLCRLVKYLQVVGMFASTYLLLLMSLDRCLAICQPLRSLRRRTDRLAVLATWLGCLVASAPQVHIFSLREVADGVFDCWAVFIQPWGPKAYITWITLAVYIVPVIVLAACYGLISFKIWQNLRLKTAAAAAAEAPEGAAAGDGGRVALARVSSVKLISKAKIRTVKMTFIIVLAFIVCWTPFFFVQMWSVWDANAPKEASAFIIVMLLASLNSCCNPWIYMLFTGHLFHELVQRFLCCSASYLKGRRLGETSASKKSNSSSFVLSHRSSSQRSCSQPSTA

[1] = subcutaneous nondepot pharmacokinetics in mice; type: in vivo, mouse
How it was run: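 Male C57BL/6J mice (n = 3 per dose) got a single nondepot s.c. injection.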

[2] = intravenous pharmacokinetics in rats; type: in vivo; conditions: male, Wistar Hannover, rat, plasma, 0.1 mg/kg
How it was run: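 Jugular vein-cannulated male Wistar Hannover rats (250–300 g; n = 3) got a single i.v. bolus at 1 ml/kg. The native peptide was in 10% propylene glycol/90% 20 mM sodium phosphate, pH 7.4; the analog in 10% SEDDs/90% 20 mM phosphate, pH 5. Serial cannula blood was drawn predose and at 0.033–24 hours. Plasma standard curve ran 0.1–250 ng/ml with 1/x2 linear regression.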

V1a receptor = V1a receptor (Homo sapiens, UniProt P37288); assay: V1a receptor functional agonist assay; type: cell-based
[3] = subcutaneous depot pharmacokinetics in mice; type: in vivo, mouse
How it was run: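 Male C57BL/6J mice (n = 2) got a single s.c. injection (100 µl) in a lipid-based gel depot designed for sustained release over at least 48 hours. Retro-orbital blood was drawn at 0.5, 1, 2, 4, 6 and 24 hours. Plasma standard curves were 0.5–1000 ng/ml (analog) and 0.5–500 ng/ml (native peptide), 1/x2 regression. Free concentrations were derived with fu,p.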

[4] = mice, s.c. 1 mg/kg, nondepot formulation
[5] = male, C57BL/6J, mouse, plasma, sc, 20 mg/kg

V1a receptor, sequence (P37288 whole entry): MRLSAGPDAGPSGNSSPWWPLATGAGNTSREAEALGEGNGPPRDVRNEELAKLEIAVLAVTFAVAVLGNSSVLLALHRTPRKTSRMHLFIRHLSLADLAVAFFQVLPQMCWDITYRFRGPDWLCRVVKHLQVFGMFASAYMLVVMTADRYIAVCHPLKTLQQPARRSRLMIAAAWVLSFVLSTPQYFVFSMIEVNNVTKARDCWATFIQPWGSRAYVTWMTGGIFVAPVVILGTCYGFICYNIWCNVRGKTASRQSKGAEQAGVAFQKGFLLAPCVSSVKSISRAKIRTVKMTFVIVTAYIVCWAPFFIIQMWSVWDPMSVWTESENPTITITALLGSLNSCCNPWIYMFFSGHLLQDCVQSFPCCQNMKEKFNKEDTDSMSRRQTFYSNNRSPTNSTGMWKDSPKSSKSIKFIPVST

Question: Which results are given for `CC[C@H](C)[C@@H]1NC(=O)[C@H](Cc2ccc(O)cc2)NC(=O)[C@@H](N)CSSC[C@@H](C(=O)N2CCC[C@H]2C(=O)N[C@@H](CC(C)C)C(=O)NCC(N)=O)NC(=O)[C@H](CC(N)=O)NC(=O)[C@H](CCC(N)=O)NC1=O` [OT, Oxytocin]?
Answer: OTR % agonist (hOTR (oxytocin receptor)): 100 (n = 70) %; Cmax ([1]; male, C57BL/6J, mouse, plasma, sc, 1 mg/kg): 216 nM; free Cmax [1, 4]: 191 nM; time of Cmax postdose [1, 4]: 0.25 h; clearance [2]: 17.1 mL/min/kg; half-life [2]: 7.2 min; V1a % agonist (V1a receptor): 94 (n = 70) %; Cmax [3, 5]: 65.4 nM; half-life [3, 5]: 7.3 h; free Cmax ([3]; mice, s.c. 20 mg/kg, depot formulation): 58.2 nM
